Measurements of several laboratories.
Lines come from different studies, so protocols differ.
FLT3 D835Y: Receptor-type tyrosine-protein kinase FLT3 (FLT3, Homo sapiens, UniProt P36888, D835Y)
FLT3 K663Q: Receptor-type tyrosine-protein kinase FLT3 (FLT3, Homo sapiens, UniProt P36888, K663Q)
FLT3 D835V: Receptor-type tyrosine-protein kinase FLT3 (FLT3, Homo sapiens, UniProt P36888, D835V)
FLT3 N841I: Receptor-type tyrosine-protein kinase FLT3 (FLT3, Homo sapiens, UniProt P36888, N841I)
FLT3 R834Q: Receptor-type tyrosine-protein kinase FLT3 (FLT3, Homo sapiens, UniProt P36888, R834Q)
FLT3 D835H: Receptor-type tyrosine-protein kinase FLT3 (FLT3, Homo sapiens, UniProt P36888, D835H)
FLT3: Receptor-type tyrosine-protein kinase FLT3 (FLT3, Homo sapiens, UniProt P36888)

Cc1cnn2ncc(-c3ccnc(N(C)C)n3)c2c1  remaining binding (FLT3 D835Y; binding; 1 µM): 81%
CO[C@@H](C)c1c(Nc2ccc([C@H](N(C)C(=O)C3CCS(=O)(=O)CC3)C(F)(F)F)cc2)cnc2cc(Cl)nn12  remaining binding (FLT3 K663Q; cell-free assay, competition with immobilised ligand; 1 µM): 100%
N[C@@H]1CCN(c2nccc(-c3cnn4ncccc34)n2)C1  remaining binding (FLT3 D835V; binding; 1 µM): 65%
COc1ncc2cc3ccccc3nc2c1C#N  remaining binding (FLT3 N841I; cell-free assay, competition with immobilised ligand; 5 µM): 100%
N#CC1(c2ccccn2)CCN(Cc2cc(C(=O)N3CCCC3)c(=O)n3ccccc23)CC1  remaining binding (FLT3 D835Y; cell-free assay, competition with immobilised ligand; 1 µM): 71%
C[C@@H]1CCN(c2nccc(-c3cnn4ncccc34)n2)C1  remaining binding (FLT3 N841I; binding; 1 µM): 99%
N#Cc1ccc(Nc2ccc3[nH]c(=O)[nH]c3c2)c(Cl)c1  remaining binding (FLT3 D835Y; cell-free assay, competition with immobilised ligand; 1 µM): 94%
O=C(c1ccc(Nc2ncc(Cl)c(-c3ccc(Cl)s3)n2)cc1)N1CCC(N2CCCC2)CC1  remaining binding (FLT3 R834Q; binding, competition with immobilised ligand; 1 µM): 5.3%
CCOCCn1cc(C(=O)Nc2ccc(-n3nc(-c4cccnc4)cc3C(F)(F)F)cn2)ccc1=O  remaining binding (FLT3 D835H; cell-free assay, competition with immobilised ligand; 1 µM): 87%
O=C(NCCCN1CCOCC1)c1ccc(Nc2nccc(-c3cc4ccccc4s3)n2)cc1  remaining binding (FLT3 D835V; binding, competition with immobilised ligand; 1 µM): 3.4%
COc1ccc2c(O[C@@H]3C[C@H]4C(=O)N[C@]5(C(=O)O)CC5/C=C\CCCCC[C@H](NC(=O)OC5CCCC5)C(=O)N4C3)cc(-c3csc(NC(=O)C(C)C)n3)nc2c1C (some centres unmarked)  remaining binding (FLT3 R834Q; cell-free assay, competition with immobilised ligand; 1 µM): 92%
c1cncc(-c2cccc(Nc3nccc(NC4CCCCC4)n3)c2)c1  remaining binding (FLT3 K663Q; binding, competition with immobilised ligand; 10 µM): 1.1%
O=C(NCC1CCOCC1)c1n[nH]cc1NC(=O)c1c(F)cccc1F  remaining binding (FLT3 R834Q; binding, competition with immobilised ligand; 1 µM): 77%
Cc1cnc(Nc2ccc(C(=O)N3CCC(N4CCCC4)CC3)cc2)nc1-c1cc2ccccc2s1  remaining binding (FLT3; binding, competition with immobilised ligand; 1 µM): 1.6%
c1cnn2ncc(-c3ccnc(N4CCC45COC5)n3)c2c1  remaining binding (Receptor-type tyrosine-protein kinase FLT3, autoinhibited (FLT3, Homo sapiens, UniProt P36888); binding; 1 µM): 58%
C=CC(=O)N1CCC(C(=O)NCC(=O)N2CCN(c3nc(-c4cnc(N)nc4C(F)F)nc(N4CCOCC4)n3)CC2)CC1  remaining binding (FLT3 K663Q; binding, competition with immobilised ligand; 1 µM): 100%
O=C1NC(c2ccccn2)Sc2ccccc21 (centres unmarked)  remaining binding (Receptor-type tyrosine-protein kinase FLT3 (FLT3, Homo sapiens, UniProt P36888, D835V/ITD); cell-free assay, competition with immobilised ligand; 1 µM): 83%
CN(C)c1ncc(F)c(-c2cnn3ncccc23)n1  remaining binding (FLT3 D835H; binding; 1 µM): 86%
Nc1ncc2c(n1)-c1c([nH]c3ccc(C#CC4CC4)cc13)CCCC2  remaining binding (FLT3 D835H; binding, competition with immobilised ligand; 1 µM): 88%
CN(C)c1nccc(-c2cnn3ncccc23)n1  remaining binding (FLT3 K663Q; binding; 1 µM): 100%
CC(=O)Nc1c(C(C)=O)c(=O)n(C)c2nc(-c3ccc(Cl)cc3Cl)c(-c3ccc(Cl)cc3)cc12  remaining binding (Receptor-type tyrosine-protein kinase FLT3 (FLT3, Homo sapiens, UniProt P36888, F691L/ITD); cell-free assay, competition with immobilised ligand; 1 µM): 100%
O=C(c1ccc(Nc2nccc(-c3cc4ccccc4s3)n2)cc1)N1CCC(N2CCCC2)CC1  remaining binding (FLT3 N841I; binding, competition with immobilised ligand; 1 µM): 3.6%
COc1cnc(Nc2cccc(S(N)(=O)=O)c2)nc1N1CCN(c2ccccc2)C(=O)C1  remaining binding (FLT3; binding, competition with immobilised ligand; 1 µM): 97%
